Measured values from ChEMBL document CHEMBL4732208, “Discovery of novel N-alkylcytidines as promising antimicrobial agents” (Eur J Med Chem, 2021).
The source made the active and inactive calls.

Legend:
[1] = system: Leuconostoc mesenteroides; experiment: Antibacterial activity against Leuconostoc mesenteroides VKPM B-4177; format: functional
Outline: (§1)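 Strains grown in modified Gause's nutrient medium N 2, inoculum 10⁶ cells/ml. Test compound dissolved in 50% aqueous methanol, added at ten volume percent of the medium. Growth controls: medium without additions, medium with solvent mixture, and clinical antibiotics (amikacin, ciprofloxacin, isoniazid, rifampicin, oxacillin, vancomycin).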

Bacillus subtilis = experiment: Antibacterial activity against Bacillus subtilis ATCC 6633; format: functional; outline: as §1
[2] = system: Mycolicibacterium smegmatis; experiment: Antibacterial activity against Mycobacterium smegmatis mc2155; format: functional
Outline: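 Strains were grown in modified Gause's nutrient medium N 2 at 10⁶ cells/ml. The compound was dissolved in 50% aqueous methanol and added at 10 volume percent of the medium. Controls were untreated cultures, medium with the solvent mixture, and clinical antibiotics.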

[3] = system: Mycolicibacterium smegmatis; experiment: Antibacterial activity against Mycobacterium smegmatis VKPM Ac-1339; format: functional; outline: as §1
Staphylococcus aureus [4] = experiment: Antibacterial activity against Staphylococcus aureus FDA 209 P; format: functional; outline: as §1
Staphylococcus aureus [5] = experiment: Antibacterial activity against Staphylococcus aureus INA 00761; format: functional; outline: as §1
Micrococcus luteus = experiment: Antibacterial activity against Micrococcus luteus NCTC 8340; format: functional; outline: as §1
[6] = Cytotoxicity against human A549 cells by MTT assay; format: cell-based
Outline: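 Adherent A549 cells passaged in DMEM with 10% fetal calf serum and 2 mM glutamine, at 37 °C, 5% CO2, 90% humidity. MTT test. CC50 is the concentration that inhibits culture growth by 50%.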

[7] = Acute toxicity in ip dosed mouse administered for 5 days and observed for 4 weeks; format: organism-based; details: in vivo
[8] = Subchronic toxicity in ip dosed mouse administered for 5 days and observed for 4 weeks; format: organism-based; details: in vivo
[9] = Subchronic toxicity in ip dosed mouse assessed as delayed effect administered for 5 days and observed for 4 weeks; format: organism-based; details: in vivo
Aspergillus versicolor [10] = experiment: Antifungal activity against Aspergillus versicolor SRX7729174 STG-25G assessed as reduction in fungal growth at 3 mM measured upto 48 days by drop dilution assay relative to control; format: functional; details: time day <=48
Outline: (§2)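 Incubated up to 48 days at 26 °C. Colony diameters read every 3 days (days 6–48). Growth inhibition = (Dc−Dt)/Dc × 100 versus control. Inoculum 5 × 10⁵ CFU. Triplicate, repeated at least twice.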

[11] = Antifungal activity against Aspergillus-creber SRX7729180 STG-57 assessed as reduction in fungal growth at 3 mM measured upto 48 days by drop dilution assay relative to control; format: functional; details: time day <=48; outline: as §2
Aspergillus versicolor [12] = experiment: Antifungal activity against Aspergillus versicolor SRX7729182 STG-25G assessed as reduction in fungal growth at 3 mM measured upto 48 days by drop dilution assay relative to control; format: functional; details: time day <=48; outline: as §2
Aspergillus [13] = experiment: Antifungal activity against Aspergillus SRX7729186 STG-93W assessed as reduction in fungal growth at 3 mM measured upto 48 days by drop dilution assay relative to control; format: functional; details: time day <=48; outline: as §2
[14] = Antifungal activity against Aspergillus-amoenus SRX7729194 STG-106 assessed as reduction in fungal growth at 3 mM measured upto 48 days by drop dilution assay relative to control; format: functional; details: time day <=48; outline: as §2
[15] = Antifungal activity against Cladosporium-halotolerans SRX7729178 STG-52B assessed as reduction in fungal growth at 3 mM measured upto 48 days by drop dilution assay relative to control; format: functional; details: time day <=48; outline: as §2
[16] = Antifungal activity against Cladosporium-parahalotolerans SRX7729188 STG-93B assessed as reduction in fungal growth at 3 mM measured upto 48 days by drop dilution assay relative to control; format: functional; details: time day <=48; outline: as §2
[17] = Antifungal activity against Ulocladium chartarum SRX7729176 STG-36 assessed as reduction in fungal growth at 3 mM measured upto 48 days by drop dilution assay relative to control; format: functional; details: Alternaria chartarum, time day <=48; outline: as §2
[18] = system: Simplicillium lamellicola; experiment: Antifungal activity against Simplicillium lamellicola SRX772919 STG-96 assessed as reduction in fungal growth at 3 mM measured upto 48 days by drop dilution assay relative to control; format: functional; details: time day <=48; outline: as §2
[19] = Antifungal activity against Microascus-paisii SRX7729192 STG-103 assessed as reduction in fungal growth at 3 mM measured upto 48 days by drop dilution assay relative to control; format: functional; details: time day <=48; outline: as §2
Aspergillus versicolor [20] = experiment: Antifungal activity against Aspergillus versicolor SRX7729174 STG-25G assessed as reduction in fungal growth at 0.1 to 3.5 mM measured for 24 days by drop dilution assay relative to control; format: functional; details: dose 0.1-3.5 mM, time 24.0 day
Outline: (§3)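 Drop-dilution method. Suspension plated on CDA with or without compound (screening range 0.1–3.5 mM); 5-fluorocytosine positive control. Incubated at 26 °C. Inhibition % = (Dc−Dt)/Dc × 100 from colony diameters; triplicate, repeated at least twice.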

Aspergillus creber = experiment: Antifungal activity against Aspergillus-creber SRX7729180 STG-57 assessed as reduction in fungal growth at 0.1 to 3.5 mM measured for 24 days by drop dilution assay relative to control; format: functional; details: dose 0.1-3.5 mM, time 24.0 day; outline: as §3
Aspergillus versicolor [21] = experiment: Antifungal activity against Aspergillus versicolor SRX7729182 STG-25G assessed as reduction in fungal growth at 0.1 to 3.5 mM measured for 24 days by drop dilution assay relative to control; format: functional; details: dose 0.1-3.5 mM, time 24.0 day; outline: as §3
Aspergillus [22] = experiment: Antifungal activity against Aspergillus SRX7729186 STG-93W assessed as reduction in fungal growth at 0.1 to 3.5 mM measured for 24 days by drop dilution assay relative to control; format: functional; details: dose 0.1-3.5 mM, time 24.0 day; outline: as §3
Aspergillus amoenus = experiment: Antifungal activity against Aspergillus-amoenus SRX7729194 STG-106 assessed as reduction in fungal growth at 0.1 to 3.5 mM measured for 24 days by drop dilution assay relative to control; format: functional; details: dose 0.1-3.5 mM, time 24.0 day; outline: as §3
[23] = system: Cladosporium halotolerans; experiment: Antifungal activity against Cladosporium-halotolerans SRX7729178 STG-52B assessed as reduction in fungal growth at 0.1 to 3.5 mM measured for 24 days by drop dilution assay relative to control; format: functional; details: dose 0.1-3.5 mM, time 24.0 day; outline: as §3
[24] = system: Cladosporium parahalotolerans; experiment: Antifungal activity against Cladosporium-parahalotolerans SRX7729188 STG-93B assessed as reduction in fungal growth at 0.1 to 3.5 mM measured for 24 days by drop dilution assay relative to control; format: functional; details: dose 0.1-3.5 mM, time 24.0 day; outline: as §3
Alternaria chartarum = experiment: Antifungal activity against Ulocladium chartarum SRX7729176 STG-36 assessed as reduction in fungal growth at 0.1 to 3.5 mM measured for 24 days by drop dilution assay relative to control; format: functional; details: dose 0.1-3.5 mM, time 24.0 day; outline: as §3
[25] = system: Simplicillium lamellicola; experiment: Antifungal activity against Simplicilium-lamellicola SRX772919 STG-96 assessed as reduction in fungal growth at 0.1 to 3.5 mM measured for 24 days by drop dilution assay relative to control; format: functional; details: dose 0.1-3.5 mM, time 24.0 day; outline: as §3
Microascus paisii = experiment: Antifungal activity against Microascus-paisii SRX7729192 STG-103 assessed as reduction in fungal growth at 0.1 to 3.5 mM measured for 24 days by drop dilution assay relative to control; format: functional; details: dose 0.1-3.5 mM, time 24.0 day; outline: as §3

CCCCCCCCCCCCNc1nc(=O)n([C@H]2C[C@H](O)[C@@H](CO)O2)cc1C
270 mg/kg: LD50 at 672 h [7]
100%: inhibition at 3000 µM (Aspergillus versicolor [10]) | inhibition at 3000 µM [11] | inhibition at 3000 µM (Aspergillus versicolor [12]) | inhibition at 3000 µM (Aspergillus [13]) | inhibition at 3000 µM [14] | inhibition at 3000 µM [15] | inhibition at 3000 µM [16] | inhibition at 3000 µM [17] | inhibition at 3000 µM [18] | inhibition at 3000 µM [19]
24 µM: MIC [1] | MIC (Bacillus subtilis) | MIC [2] | MIC [3] | MIC (Micrococcus luteus)
48 µM: MIC (Staphylococcus aureus [4]) | MIC (Staphylococcus aureus [5])
200 mg/kg: LD50 at 672 h [9]
active: inhibition (Aspergillus versicolor [20]) | inhibition (Aspergillus creber) | inhibition (Aspergillus versicolor [21]) | inhibition (Aspergillus [22]) | inhibition (Aspergillus amoenus) | inhibition [23] | inhibition [24] | inhibition (Alternaria chartarum) | inhibition [25] | inhibition (Microascus paisii)
158 µM: CC50 [6]
215 mg/kg: LD50 at 672 h [8]
